Consider 27 molecules from ChEMBL document CHEMBL1781927, “Highly selective c-Jun N-terminal kinase (JNK) 3 inhibitors with in vitro CNS-like pharmacokinetic properties II. Central core replacement” (Bioorg Med Chem Lett, 2011).

≈ marks a conversion by molar mass, not a printed value.

For data set [1], the target named is Mitogen-activated protein kinase 9 (Homo sapiens, UniProt P45984). As to the kind of experiment: Inhibition of JNK2 by TR-FRET assay. In outline:
(§1)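 IC50s were determined at a single fixed ATP concentration, and each value is the mean of at least three independent experiments.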
(In TR-FRET formats the signal depends on donor and acceptor labels being close together.)

Data set [2] deals with Mitogen-activated protein kinase 8 (Homo sapiens, UniProt P45983). As to the kind of experiment: Inhibition of JNK1 by TR-FRET assay. In outline:
as §1

The target of data set [3] is Mitogen-activated protein kinase 10 (Homo sapiens, UniProt P53779). As to the kind of experiment: Inhibition of JNK3 by TR-FRET assay. In outline:
as §1

Data set [4] in a line: Solubility of the compound. The class given is physicochemical.
A short description of data set [5]: Oxidative metabolic stability in human liver microsomes assessed as compound remaining after 30 mins. The class given is ADME, Microsome. Conditions: read-out: Stability. In outline: (§2)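 Liver microsomes, mouse or human, were incubated with the compound for 30 min under oxidative conditions. The read-out is the percent of parent compound remaining.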
In general terms: Liver microsomes are vesicles of endoplasmic reticulum, rich in cytochrome P450 enzymes.

Data set [6] is described as follows: Oxidative metabolic stability in mouse liver microsomes assessed as compound remaining after 30 mins. The class given is ADME, Microsome. Conditions: read-out: Stability. The method in brief:
as §2

Data set [7] in a line: Apparent permeability from apical to basolateral side in MDCK2 cells at 5 uM after 120 mins. The class given is ADME, cell-based, Canis lupus familiaris, MDCK-II. Conditions: dog, MDCK.
The nature of data set [8]: Metabolic stability in human liver microsomes assessed as compound remaining after 60 mins in presence of UDPGA. The class given is ADME, Microsome. The following applies: read-out: Stability.
Data set [9] can be described thus: Metabolic stability in mouse liver microsomes assessed as compound remaining after 60 mins in presence of UDPGA. The class given is ADME, Microsome. Conditions: read-out: Stability.
Data set [10] can be described thus: Selectivity ratio of IC50 for JNK1 to IC50 for JNK3.
Data set [11] in a line: Efflux ratio, permeability from apical to basolateral side to basolateral to apical side in MDR1 expressing MDCK2 cells at 5 uM after 120 mins. The following applies: dog, mdck-ii, 2 h. The class given is ADME, cell-based, Canis lupus familiaris.

Sequence of Mitogen-activated protein kinase 9 (P45984 whole entry): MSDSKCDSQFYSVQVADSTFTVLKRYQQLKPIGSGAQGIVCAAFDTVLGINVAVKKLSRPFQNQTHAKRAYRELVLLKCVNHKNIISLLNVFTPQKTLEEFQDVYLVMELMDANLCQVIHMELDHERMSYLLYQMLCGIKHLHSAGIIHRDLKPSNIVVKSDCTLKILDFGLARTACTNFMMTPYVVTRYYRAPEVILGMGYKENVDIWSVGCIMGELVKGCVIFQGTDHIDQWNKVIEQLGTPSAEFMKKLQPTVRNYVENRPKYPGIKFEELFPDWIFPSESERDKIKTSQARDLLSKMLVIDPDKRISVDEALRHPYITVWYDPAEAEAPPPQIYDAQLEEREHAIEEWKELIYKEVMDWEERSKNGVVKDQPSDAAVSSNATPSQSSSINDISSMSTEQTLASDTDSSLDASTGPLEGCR
Sequence of Mitogen-activated protein kinase 8 (P45983 whole entry): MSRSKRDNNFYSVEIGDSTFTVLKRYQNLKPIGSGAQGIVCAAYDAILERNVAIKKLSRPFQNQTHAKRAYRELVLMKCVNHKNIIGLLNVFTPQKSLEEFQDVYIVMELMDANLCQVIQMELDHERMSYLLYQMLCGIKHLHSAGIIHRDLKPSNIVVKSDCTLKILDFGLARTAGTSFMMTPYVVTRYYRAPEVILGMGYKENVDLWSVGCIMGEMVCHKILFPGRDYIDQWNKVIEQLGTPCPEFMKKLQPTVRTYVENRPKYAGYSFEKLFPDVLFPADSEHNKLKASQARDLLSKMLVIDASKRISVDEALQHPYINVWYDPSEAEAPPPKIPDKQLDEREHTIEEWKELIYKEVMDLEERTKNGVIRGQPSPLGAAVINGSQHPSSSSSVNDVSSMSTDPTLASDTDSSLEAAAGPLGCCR
Sequence of Mitogen-activated protein kinase 10 (P53779 whole entry): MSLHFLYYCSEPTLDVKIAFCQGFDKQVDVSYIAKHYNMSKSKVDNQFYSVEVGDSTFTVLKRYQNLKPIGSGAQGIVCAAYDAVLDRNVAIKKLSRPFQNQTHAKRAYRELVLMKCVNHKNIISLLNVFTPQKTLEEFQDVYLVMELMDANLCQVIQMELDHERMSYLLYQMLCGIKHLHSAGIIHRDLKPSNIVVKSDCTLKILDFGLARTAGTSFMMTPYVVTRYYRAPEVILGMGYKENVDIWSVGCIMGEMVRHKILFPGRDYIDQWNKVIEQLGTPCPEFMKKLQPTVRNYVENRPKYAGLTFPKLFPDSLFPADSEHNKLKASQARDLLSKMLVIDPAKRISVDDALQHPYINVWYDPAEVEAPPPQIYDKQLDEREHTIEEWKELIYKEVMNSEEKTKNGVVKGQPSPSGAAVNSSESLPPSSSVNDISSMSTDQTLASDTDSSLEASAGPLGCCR

What is called IC50 is the concentration needed to halve the response being measured. The term solubility denotes how much of the substance goes into solution per volume. On to `S=c1[nH]nc(-c2ccncc2)n1-c1ccc2ncccc2c1`, for which the figures for the IC50 in data set [1], in data set [2] and in [3] were more than 50 µM, more than 50 µM and 31.8 µM, respectively. Also, in data set [4], the solubility was found to be 15 µM (≈ 4.58 µg/mL).

Consider `S=c1[nH]nc(-c2ccnc(Br)c2)n1-c1ccc2ccccc2c1`, for which the IC50 in [1], in [2] and in data set [3] was more than 50 µM throughout. In [4], this molecule gave a solubility of 35 µM (≈ 13.4 µg/mL).

`FC(F)(F)c1nnc(-c2ccncc2)n1-c1ccc2ccccc2c1`: the IC50 in data set [1], in [2] and in data set [3] was more than 50 µM in each case. For the same molecule, in data set [4], the solubility was 15 µM (≈ 5.1 µg/mL).

Regarding `Clc1nnn(-c2ccncc2)c1-c1ccc2ccccc2c1`, the remaining at 0.5 h in [5] turned out to be 5%; in data set [6], 0%. Also, the IC50 is 37.9 µM in [1], more than 50 µM in [2] and 12.6 µM in [3].

In the case of `Nc1cc(-c2n[nH]c(=S)n2-c2ccc3ccccc3c2)ccn1`, the IC50 in [1] was 0.504 µM; in data set [2] it was 24.3 µM; in data set [3], 1.03 µM. Also, in [4], the solubility came out at 100 µM (≈ 31.9 µg/mL).

With `c1ccc2cc(-c3nnnn3-c3ccncc3)ccc2c1`, the remaining at 0.5 h in [5] was 16%; in data set [6] it was 0%. Also, the IC50 in data set [1], in data set [2] and in data set [3] was more than 50 µM in each case.

The Papp A→B is the apparent permeability from the apical to the basolateral side of a cell layer. For `c1ccc2cc(-c3cnnn3-c3ccncc3)ccc2c1`, the Papp A→B at 2 h, 5 µM in [7] was determined as 37.9 ×10⁻⁶ cm/s. Besides, the results for the remaining at 0.5 h in data set [5] and in [6] were 12% and 0%, respectively. Besides, the IC50 in [1] was 18.6 µM; in data set [2] it was more than 50 µM; in data set [3] it was 4.81 µM. For the same molecule, the remaining at 1 h in [8] was found to be 78%; in data set [9], 90%.

In the case of `c1ccc2cc(-c3[nH]nnc3-c3ccncc3)ccc2c1`, the Papp A→B at 2 h, 5 µM in [7] was found to be 15.2 ×10⁻⁶ cm/s. Also, the remaining at 0.5 h in data set [5] was determined as 44%; in data set [6] it was 2%. Further, the 50% inhibitory concentration (IC50) was found to be 1.22 µM in [1], 6.85 µM in data set [2] and 0.364 µM in data set [3].

As for `c1ccc2cc(-c3[nH]ncc3-c3ccncc3)ccc2c1`, the Ratio IC50 in data set [10] stood at 20.

Turning to `c1ccc2cc(-c3n[nH]cc3-c3ccncc3)ccc2c1`, in data set [11], the Ratio was found to be 1.14. For the same molecule, the apparent permeability from apical to basolateral (Papp A→B) at 2 h, 5 µM in data set [7] was 16.9 ×10⁻⁶ cm/s. Moreover, the remaining at 0.5 h in [5] was found to be 52%; in data set [6], 1%. The half-maximal inhibitory concentration (IC50) stood at 0.864 µM in [1], 7.15 µM in data set [2] and 0.245 µM in [3]. For the same molecule, the remaining at 1 h in data set [8] was determined as 73%; in data set [9], 100%.

`c1ccc2cc(-c3nn[nH]c3-c3ccncc3)ccc2c1`: in data set [10], the Ratio IC50 was 20.

Regarding `c1ccc2cc(-n3nccc3-c3ccncc3)ccc2c1`, the remaining at 0.5 h in [5] worked out at 58%; in [6], 11%. The IC50 in data set [1] was 4.88 µM; in data set [2], more than 50 µM; in data set [3], 1.23 µM.

Consider `S=c1[nH]nc(-c2ccncc2)n1-c1cnc2ccccc2c1`, for which the IC50 in data set [1], in data set [2] and in [3] was more than 50 µM each time. In data set [4], this molecule gave a solubility of 100 µM (≈ 30.5 µg/mL).

`c1ccc2cc(-n3cnnc3-c3ccncc3)ccc2c1`: in [7], the Papp A→B at 2 h, 5 µM was determined as 30.6 ×10⁻⁶ cm/s. In addition, the figures for the remaining at 0.5 h in [5] and in [6] were 100% and 76%, respectively. The figures for the IC50 in data set [1], in data set [2] and in data set [3] were 19 µM, more than 50 µM and 4.48 µM, respectively. The figures for the remaining at 1 h in data set [8] and in [9] were 100% and 87%, respectively. This molecule also came in with a solubility in data set [4] of 35 µM (≈ 9.53 µg/mL).

On to `c1ccc2cc(-c3ncncc3-c3ccncc3)ccc2c1`, for which the results for the remaining at 0.5 h in [5] and in data set [6] were 29% and 0%, respectively. The IC50 was 18.1 µM in [1], more than 50 µM in data set [2] and 4.13 µM in data set [3].

With `Cc1cc(-c2n[nH]c(=S)n2-c2cnc3ccccc3c2)ccn1`, the IC50 in [1], in data set [2] and in data set [3] was more than 50 µM in each case. The solubility in [4] was determined as 100 µM (≈ 31.9 µg/mL).

`Cc1nnc(-c2ccncc2)n1-c1ccc2ccccc2c1`: the IC50 is 46.2 µM in [1], more than 50 µM in data set [2] and 18.3 µM in data set [3]. The solubility in data set [4] was 100 µM (≈ 28.6 µg/mL).

`c1ccc2cc(-n3ccnc3-c3ccncc3)ccc2c1`: the results for the remaining at 0.5 h in data set [5] and in [6] were 18% and 0%, respectively. The IC50 in [1] is 6.39 µM; in [2] it was more than 50 µM; in data set [3], 1.91 µM.

With `Cc1cc(-c2n[nH]c(=S)n2-c2ccc3ccccc3c2)ccn1`, the values for the IC50 in [1], in data set [2] and in [3] were 15.3 µM, more than 50 µM and 14.8 µM, respectively. For the same molecule, in [4], the concentration in solution (solubility) was 100 µM (≈ 31.8 µg/mL).

Consider `S=c1[nH]nc(-c2ccnc(NCC3CC3)c2)n1-c1ccc2ccccc2c1`, for which the values for the IC50 in data set [1], in [2] and in data set [3] were 2.25 µM, more than 50 µM and 0.945 µM, respectively. Moreover, the solubility in data set [4] was found to be 35 µM (≈ 13.1 µg/mL).

Consider `c1ccc2cc(-n3nnnc3-c3ccncc3)ccc2c1`, for which the results for the half-maximal inhibitory concentration (IC50) in data set [1], in data set [2] and in data set [3] were more than 50 µM, more than 50 µM and 49.1 µM, respectively. Also, the concentration in solution in data set [4] (solubility) came to 15 µM (≈ 4.1 µg/mL).

Consider `N/N=c1\[nH]nc(-c2ccncc2)n1-c1ccc2ccccc2c1`, for which the IC50 in data set [1] is 34 µM; in [2] it was more than 50 µM; in [3], 14.9 µM. The same molecule showed a solubility in data set [4] of 65 µM (≈ 19.7 µg/mL).

For the molecule `S=c1[nH]nc(-c2ccnc(NC3CCCCC3)c2)n1-c1ccc2ccccc2c1`, the IC50 in data set [1] is 0.0665 µM; in [2], more than 50 µM; in [3], 0.0522 µM. Moreover, in data set [4], the concentration in solution (solubility) was 5 µM (≈ 2.01 µg/mL).

With `Clc1nnc(-c2ccncc2)n1-c1ccc2ccccc2c1`, the IC50 in data set [1] is more than 50 µM; in [2] it was more than 50 µM; in data set [3], 30.4 µM. In [4], this molecule returned a solubility of 78 µM (≈ 23.9 µg/mL).

Turning to `c1ccc2cc(-c3ccnn3-c3ccncc3)ccc2c1`, the remaining at 0.5 h came to 2% in data set [5] and 0% in data set [6]. Moreover, the IC50 was 9.31 µM in data set [1], 41.9 µM in data set [2] and 2.46 µM in data set [3].

In the case of `Fc1cnccc1-c1n[nH]c(=S)n1-c1ccc2ccccc2c1`, the IC50 was 34.6 µM in data set [1], more than 50 µM in [2] and 27.4 µM in data set [3]. For the same molecule, in [4], the solubility was determined as 35 µM (≈ 11.3 µg/mL).

With `c1ccc2cc(-n3nncc3-c3ccncc3)ccc2c1`, the IC50 was 9.14 µM in [1], more than 50 µM in [2] and 2.67 µM in data set [3].
